Article PMC11443182 (Science signaling, 2024)
Entries after “also recorded” stand apart in the source; their conditions may differ.

Experiments:
[1] = test system: FLAG-tagged human WT AT1R; format: cell-based; details: AngII 1 μM, TRV023 10 μM, 10 min, N=5
Outline: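 Expi293F cells with inducible N-terminal FLAG-human AT1R (~2.5×10^6 density) were induced 30–36 h with doxycycline 4 µg/mL plus 5 mM butyrate, with expression checked by radioligand binding. […] Receptor was solubilized in MNG/CHS buffer with 1 µM losartan and PhosSTOP, purified on M1 anti-FLAG (EDTA/FLAG-peptide elution), TCA-precipitated, then reduced (TCEP) and alkylated (iodoacetamide) in 8 M urea/EPPS pH 8.5.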

WT AT1R [2] = experiment: β-arrestin recruitment BRET assay, WT AT1R; format: cell-based, human; details: HEK293 cells; WT AT1R-RLuc8, β-arrestin2-eGFP; 10 min, 37 °C; N=5
[3] = test system: AT1R C-terminal tail mutants (PROX, MID, DIST, NULL); experiment: β-arrestin recruitment BRET assay, AT1R C-terminal tail mutants; format: cell-based, human; details: HEK293 cells, 10 min, 37 °C, N=5
[4] = test system: AT1R C-terminal tail mutants (PROX, MID, DIST, NULL); experiment: β-arrestin1 endocytosis BRET assay, AT1R mutants; format: cell-based, human; details: HEK293 cells; β-arrestin1-RlucII/FYVE; 25 min 37 °C; N=4
Outline: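 HEK293 cells coexpressing WT or mutant AT1R, β-arrestin1-RlucII and endosomal FYVE-eGFP were reseeded next day on poly-L-ornithine plates (~25,000/well). […] Coelenterazine 400a (5 µM final) was added 2 min before reading (410/80 and 515/30 nm). Results are given as fold of untreated BRET; N=4.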

[5] = test system: AT1R C-terminal tail mutants (PROX, MID, DIST, NULL); experiment: DiscoverX active endocytosis assay; format: cell-based, human; details: U2OS cells; β-arrestin2-EA; 3 h 37 °C; chemiluminescence; N=3
Outline: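 U2OS cells stably expressing β-arrestin2-EA and endosome-localized PK were transfected with WT or mutant AT1R, replated next day at 35,000 cells/well, and treated with ligands 3 h at 37 °C two days post-transfection. PathHunter detection reagents were added with 1 h RT incubation, then β-gal complementation chemiluminescence was read. Results are expressed as fold of untreated cells.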

WT AT1R [6] = experiment: Intramolecular FlAsH BRET; format: cell-based, human; details: HEK293 cells, AngII 1 μM, TRV023 10 μM, 10 min, N=4
Outline: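 HEK293 cells were Fugene HD-cotransfected with 1.5 µg AT1R and 0.1 µg of each rLuc–β-arrestin2–FlAsH construct. At 48 h cells in HBSS were labeled with 2.5 µM TC-FlAsH (or mock) for 30 min at RT, washed in BAL buffer and plated at 100,000/well. […] Six readings were taken (440–480 / 525–585 nm). Net BRET was calculated after mock-label and vehicle subtraction; N=4.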

[7] = test system: AT1R C-terminal tail mutants (PROX, MID, DIST, NULL); experiment: Intramolecular FlAsH BRET; format: cell-based, human; details: HEK293 cells, 10 min, N=4
WT AT1R (p-ERK/t-ERK) = experiment: ERK phosphorylation Western blot, HEK293 cells, WT AT1R; format: cell-based, human; details: AngII 1 μM, TRV023 10 μM, 10 min, N=8-9
Outline: (§1)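 Receptor constructs (plasmid amounts adjusted to equalise receptor expression by radioligand binding) transfected with lipofectamine 2000 into cells grown in MEM with 10% FBS. […] RIPA lysis with protease/phosphatase inhibitors, 1 h at 4°C. SDS-PAGE/PVDF; phospho-ERK1/2 (1:1000) normalised to total ERK1/2 (1:2000).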

[8] = test system: AT1R C-terminal tail mutants (p-ERK/t-ERK); experiment: ERK phosphorylation Western blot, HEK293 cells, AT1R mutants; format: cell-based, human; details: 10 min, N=8-9
Outline: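 HEK293 cells in 6-well plates were lipofectamine 2000-transfected with WT or mutant AT1R, with DNA adjusted to matched expression. Medium was refreshed on day 1. […] RIPA lysates with protease/phosphatase inhibitors were run on SDS-PAGE/PVDF and probed for phospho-ERK1/2 (1:1000) versus total ERK1/2 (1:2000) overnight at 4 °C.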

[9] = test system: WT and mutant AT1Rs (p-ERK/t-ERK) in GqKO cells; experiment: ERK phosphorylation Western blot, HEK293 GqKO cells, WT and mutant AT1Rs; format: cell-based, human; details: for ERK activation in GqKO cells: HEK293 GqKO cells vs WT cells, AngII 1 μM, TRV023 10 μM, Telm 10 μM
Outline: as §1

[10] = test system: WT and mutant AT1Rs (nuclear ERK activity); experiment: Nuclear ERK BRET; format: cell-based, human
[11] = test system: AT1R-PROX mutant (nuclear ERK activity); experiment: Nuclear ERK BRET; format: cell-based, human; details: HEK293T cells; AngII 1 μM; 5 min; vs WT receptor
Outline: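 WT or mutant AT1R (DNA adjusted for expression) PEI-co-transfected with 50 ng nuclear-localised EKAR biosensor with a NanoLuciferase donor. After 24 h, replated at 50,000/well in starvation MEM with 0.5% FBS, ± PTX 200 ng/mL. […] Read at 37°C, 530/480 nm; net BRET = ligand minus vehicle.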

AT1R WT / GRK2 = experiment: GRK2 recruitment BRET assay, WT AT1R; format: cell-based, human; details: GRKΔ4 cells; AngII 1 μM, TRV023 10 μM; 5 min
Outline: (§2)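 GRK2/3/5/6-null HEK293 cells were PEI-transfected with WT or mutant AT1R-Rluc8 (DNA adjusted to match expression) plus 1 µg C-terminally YFP-tagged GRK2. After 24 h they were plated at 50,000/well in 2% FBS starvation MEM. […] Plates were read at 37 °C (530/480 nm), and net BRET was taken as ligand minus vehicle.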

AT1R mutants / GRK2 = experiment: GRK2 recruitment BRET assay, AT1R mutants; format: cell-based, human; details: GRKΔ4 cells; AngII 1 μM, TRV023 10 μM; 5 min
Outline: as §2

AT1R mutants / GRK3 = experiment: GRK3 recruitment BRET assay, AT1R mutants; format: cell-based, human; details: GRKΔ4 cells; AngII 1 μM, TRV023 10 μM; 5 min
Outline: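 HEK293 cells lacking GRK2/3/5/6 PEI-transfected with WT or mutant AT1R-Rluc8 (DNA adjusted to equalise expression) and 1 µg GRK3-YFP (C-terminal tag). Replated after 24 h at 50,000/well in starvation MEM with 2% FBS. […] Read at 37°C, 530/480 nm; net BRET = ligand minus vehicle.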

AT1R mutants (Gq) = experiment: G protein activation TRUPATH BRET assay; format: cell-based, human; details: AngII concentration response; any of the AT1R mutants
[12] = test system: AT1R mutants (Ca2+ response); experiment: FLIPR Ca2+ assay, AT1R mutants; format: cell-based, human; details: HEK293T cells; AngII serial doses, 37 °C; AUC; n=5
Outline: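 HEK293T cells (500,000/well) were transfected 24 h after seeding with WT, or adjusted amounts of PROX or MID AT1R giving equal expression. Next day they were replated at 50,000/well overnight and loaded with Calcium 6 dye 2 h at 37 °C.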

AT1R / β-arrestin = details: receptor "pre-phosphorylated"; AngII vs TRV023; cited from earlier work
AT1R / GRKs = details: cited from earlier work

**Q.** Which “phosphorylation in DIST region” value ([1]; DIST region) does the source give for “angiotensin II (DRVYIHPF; Angiotensin-2; UniProt P01019 25-32, looked up) [AngII]” here?
**A.** The value was “comparable amounts of phosphorylation in the DIST region”.

**Q.** And the “phosphorylation in PROX region” value ([1]; PROX: Ser326, Ser328, Ser331, Thr332)?
**A.** Its value is “The magnitude of increase was greatest in the proximal region of the tail; also recorded: the greatest increase in receptor phosphorylation occurred in the PROX region”.

**Q.** And the “β-arrestin recruitment (net BRET)” value (WT AT1R [2])?
**A.** The value was “robust β-arrestin recruitment”.

**Q.** And the “β-arrestin recruitment (net BRET), AT1R-DIST” value ([3]; AT1R-DIST mutant)?
**A.** The value was “robust β-arrestin recruitment”.

**Q.** And the “reduction of β-arrestin recruitment, MID sites mutated” value ([3]; AT1R-MID mutant)?
**A.** Its value is 50%.

**Q.** What about the “reduction of β-arrestin recruitment, PROX sites mutated” value ([3]; AT1R-PROX mutant) of the same compound?
**A.** The value was 50%.

**Q.** What about the “AT1R internalization: requirement of DIST phosphorylation” value [4] of the same compound?
**A.** The value was “largely dispensable”.

**Q.** What about the “AT1R internalization: requirement of DIST phosphorylation” value [5] of the same compound?
**A.** The value was “largely dispensable”.

**Q.** And the “AT1R internalization: requirement of PROX and MID phosphorylation” value [5]?
**A.** Its value is “required for AT1R internalization”.

**Q.** What about the “β-arrestin2 conformation, six FlAsH sensor profile” value (WT AT1R [6]) of the same compound?
**A.** The value was “distinct β-arrestin conformations”.

**Q.** What about the “FlAsH4 BRET signal” value (WT AT1R [6]; Telm 10 μM) of the same compound?
**A.** Its value is “significant decrease in BRET compared to the shape profile induced by Telm”.

**Q.** And the “β-arrestin2 FlAsH profile, AT1R-DIST” value [7]?
**A.** The value was “more comparable to that of the WT AT1R”.

**Q.** And the “ERK phosphorylation (p-ERK/t-ERK)” value (WT AT1R (p-ERK/t-ERK))?
**A.** The value was “significant increase in ERK phosphorylation”.

**Q.** And the “ERK phosphorylation, AT1R-MID” value ([8]; AT1R-MID vs WT AT1R)?
**A.** Its value is “somewhat higher activation of ERK phosphorylation”.

**Q.** And the “ERK phosphorylation, all phosphorylation-deficient mutants” value ([8]; AngII 1 μM, TRV023 10 μM)?
**A.** The value was “largely similar to that of the WT AT1R”.

**Q.** What about the “ERK activation in GqKO cells” value ([9]; 10 min, N=7-8) of the same compound?
**A.** The value was “substantially lower in GqKO cells compared to WT cells”.

**Q.** And the “ERK activation in GqKO cells, PROX mutant” value ([9]; HEK293 GqKO cells, AT1R-PROX, 10 min, N=7-8)?
**A.** The value was “most impairment relative to WT cells; also recorded: more substantially diminished in cells lacking Gq”.

**Q.** And the “nuclear ERK activation” value ([10]; HEK293T cells, AT1R WT and all AT1R mutants, AngII 1 μM, 5 min, net BRET)?
**A.** Its value is “increase in ERK activation”.

**Q.** And the “nuclear ERK response, PROX mutant” value [11]?
**A.** The value was “significantly impaired ERK response compared to WT receptor”.

**Q.** What about the “GRK2 recruitment, AT1R WT” value (AT1R WT / GRK2) of the same compound?
**A.** The value was “robust recruitment”.

**Q.** What about the “GRK2 recruitment, DIST mutant” value (AT1R mutants / GRK2) of the same compound?
**A.** Its value is “significantly impaired”.

**Q.** And the “GRK2 recruitment, MID mutant” value (AT1R mutants / GRK2)?
**A.** Its value is “significantly impaired”.

**Q.** What about the “GRK2 recruitment, PROX mutant” value (AT1R mutants / GRK2) of the same compound?
**A.** Its value is “robust recruitment”.

**Q.** And the “GRK3 recruitment, MID mutant” value (AT1R mutants / GRK3)?
**A.** Its value is “impaired in response to TRV023, but not AngII”.

**Q.** What about the “EC50 of G protein activation, AT1R mutants” value (AT1R mutants (Gq)) of the same compound?
**A.** The value was “No difference in EC50”.

**Q.** What about the “EC50 of Ca2+ response” value [12] of the same compound?
**A.** The value was “no difference in EC50”.

**Q.** And the “maximal Ca2+ response, AT1R-PROX” value [12]?
**A.** The value was “reduced maximal Ca^2+ response”.

**Q.** And the “allosteric interaction with β-arrestin” value (AT1R / β-arrestin)?
**A.** Its value is “somewhat stronger allosteric interaction with β-arrestin than does TRV023”.

**Q.** What about the GRK recruitment (AT1R / GRKs) of the same compound?
**A.** The GRK recruitment was “recruits GRK2/3 and GRK5/6”.

**Q.** With `CCCc1nc2c(C)cc(-c3nc4ccccc4n3C)cc2n1Cc1ccc(-c2ccccc2C(=O)O)cc1` [Telm, telmisartan] as the compound, how does the “ERK activation in GqKO cells” value ([9]; 10 min, N=7-8) read?
**A.** The value was “did not induce ERK activation”.

**Q.** With pertussis toxin [PTX] as the compound, how does the “inhibition of AngII-induced ERK activation by PTX” value ([9]; GqKO cells, PTX pretreatment before AngII, WT and mutant AT1Rs) read?
**A.** Its value is “largely blocked AngII-induced ERK activation”.

**Q.** And the “PTX block of AngII-stimulated nuclear ERK” value ([10]; PTX 200 ng/mL pretreatment, stimulated by AngII, WT and mutant receptors)?
**A.** Its value is “about 50%”.

**Q.** What about the “PTX block of TRV023-stimulated nuclear ERK” value ([10]; PTX 200 ng/mL pretreatment, stimulated by TRV023, WT and mutant receptors) of the same compound?
**A.** Its value is “about 50%”.
